Publication PMC7063993 (ACS chemical neuroscience, 2019)

Assays:
[1] = tested on: rat brain mitochondrial complex I; assay: Mitochondrial complex I; assay type: biochemical
[2] = tested on: dopaminergic SH-SH5Y cells; assay: MTT cell viability assay, SH-SY5Y cell toxicity; assay type: cell-based; conditions: read-out: IC50 (SH-SH5Y cell toxicity)
In short: (§1)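 Cells grown in 96-well plates to ~70–80% confluence. Medium replaced with DMEM containing test compound at varying concentrations, 18 h (12 h in one series) at 37 °C. MTT added for 2 h at 37 °C. Formazan dissolved in 50% DMF/20% SDS for 12 h at 37 °C and read as A570 minus A650. Viability expressed as % of untreated controls.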

HepG2 cells [3] = assay: MTT cell viability assay, HepG2 cell toxicity; assay type: cell-based, Human; conditions: same conditions/concentrations as MN9D experiments
In short: as §1

[4] = Relative lipophilicity estimated by reverse phase HPLC retention times; assay type: physicochemical
MN9D cells [5] = assay: Cellular uptake into MN9D cells; assay type: cell-based, mouse; conditions: for Concentration dependence of MN9D cell uptake: up to 100 μM (0-100 μM for 45 min for [3], [4], [5])
In short: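 MN9D cells seeded at 0.25 x 10⁶ cells/well and grown 2–3 days to 70–80% confluency. Test compound in warm KRB-HEPES (pH 7.4) at 37 °C: 50 μM for 0–60 min (time course) or varying concentrations for 45 min. Cells washed in ice-cold buffer and pellets extracted with 0.1 M HClO₄. C18 reversed-phase HPLC-UV quantified against standard curves. Normalized to Bradford protein, time-zero readings subtracted.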

MN9D cells [6] = assay: Chromatin condensation test for apoptosis; assay type: cell-based, mouse; conditions: 200 μM [1], 12 h, 300 nM DAPI
In short: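 MN9D cells on glass-bottomed plates exposed to test compound for 12 h. Nuclear DAPI fluorescence (Ex/Em 358/461 nm) from chromatin condensation observed by fluorescence microscopy. Controls handled the same way without toxin.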

HepG2 cells [7] = assay: Intracellular ROS levels by DCFH-DA in HepG2 cells; assay type: cell-based, Human; conditions: 1 h
In short: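 Cells in 12-well plates loaded with 10 μM DCFH-DA in KRB-HEPES for 1 h, then washed with ice-cold buffer. Exposed to test compound in the same buffer for 1 h at 37 °C. Harvested and lysed in 0.1 M Tris (pH 7.5) with 1% Triton X-100, then cleared by centrifugation. DCF fluorescence read at Ex/Em 488/524 nm and normalized to protein content.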

[8] = Uptake into isolated intact MN9D cell mitochondria; parameters: species or system mouse; conditions: 50 μM, 45 min
[9] = tested on: MN9D cell mitochondrial membrane potential; assay: Mitochondrial membrane potential; assay type: cell-based, mouse; conditions: 500 μM, 1 h of incubation, TMRM
In short: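 MN9D cells on glass-bottomed plates loaded with 50 nM TMRM in KRB-HEPES for 45 min in the dark. Fluorescence (Ex/Em 543/573 nm) recorded from 15–20 ROIs every 5 s for 3 min as baseline. Test compound then added and recording continued every 15 s for 1 h. Background subtracted and ROI averages taken as membrane potential.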

MN9D cells [10] = assay: Intracellular ROS levels by DCFH-DA in MN9D cells; assay type: cell-based, mouse
dopaminergic MN9D cells = assay: MTT cell viability assay, MN9D cell toxicity; assay type: cell-based, mouse; conditions: Asc pre-treatment 30 min, 8 μM [3] or 40 μM [1], 18 h
In short: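 MN9D cells in 96-well plates pretreated with ascorbate (0–500 μM) for 30 min at 37 °C. Then exposed to a fixed concentration of test compound with the same ascorbate level for 18 h at 37 °C. Read by MTT (A570 − A650) as % of controls. Parallel toxin-free wells at each ascorbate level subtracted to correct for MTT reduction by ascorbate.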

| Compound | RT (relative lipophilicity, reverse phase HPLC retention time) [4] [min] | Concentration dependence of MN9D cell uptake (MN9D cells [5]) | Effect on intracellular ROS levels in HepG2 cells (HepG2 cells [7]) | Uptake into isolated intact MN9D mitochondria [8] | Depolarization of MN9D cell mitochondrial membrane potential [9] | also measured |
| --- | --- | --- | --- | --- | --- | --- |
| C=C(C)[C@H]1Cc2c(ccc3c2O[C@@H]2COc4cc(OC)c(OC)cc4[C@@H]2C3=O)O1 [rotenone] | – | – | – | – | – | Inhibition of ubiquinone dependent NADH oxidation activity of complex I ([1]; 10 μM, positive control, compared to control): more than 85% |
| CC(=C[n+]1ccc(-c2ccccc2)cc1)c1ccccc1 [[1], N-(2-phenyl-1-propene)-4-phenyl-pyridinium] | 6.33 | non-saturable | – | – | – | IC50 [2]: ~50 µM; Toxicity to HepG2 cells (HepG2 cells [3]): not significantly toxic; Time course of MN9D cell uptake (MN9D cells [5]; 50 μM, up to 1 h, 37°C): linear; Chromatin condensation (nuclear DAPI fluorescence) in MN9D cell death (MN9D cells [6]): associated with chromatin condensation |
| 4-(4′-methoxyphenyl-1-[2-(4-chlorophenyl)-propyl] pyridinium bromide [[3]] | 8.39 | concentration dependent and non-saturable | did not increase | accumulate efficiently in intact mitochondria with comparable efficiency | drastically | Increase of intracellular ROS level from the baseline levels (MN9D cells [10]; MN9D cells, 100 μM, 1 h, DCFH-DA): 2.5–3.0 fold |
| O=C1O[C@H]([C@@H](O)CO)C(O)=C1O [Asc, ascorbate, reference compound] | – | – | – | – | – | Effect on [1] and [3]-mediated MN9D cell death (dopaminergic MN9D cells): protects; Effect on [1]-mediated ROS production in MN9D cells (MN9D cells [10]; Asc 0-2 mM pre-incubation 1 h, then 200 μM [1] for 5 h): effectively reduces |
| C[n+]1ccc(-c2ccccc2)cc1 [MPP^+, 1-methyl-4-phenylpyridinium] | – | – | – | – | – | Relative percent inhibition of complex I ([1]; 100 μM, rat brain mitochondrial membranes): 12.5% |
| 4-(4′-methoxyphenyl-1-[2-(4-fluorophenyl)-propyl]pyridinium bromide [[5]] | 6.97 | concentration dependent and non-saturable | did not increase | accumulate efficiently in intact mitochondria with comparable efficiency | very weakly | Effect on intracellular ROS levels in MN9D cells (MN9D cells [10]; MN9D cells, up to 100 μM, 1 h, DCFH-DA): did not significantly increase |
